ChEMBL document CHEMBL2331084, “Synthesis and evaluation of oxime derivatives as modulators for amyloid beta-induced mitochondrial dysfunction” (Eur J Med Chem, 2013)
Values belong to the compound of their own block, whether it stands above or below them.

Key:
HT-22 [1] = experiment: Inhibition of mPTP in mouse HT22 cells assessed as reduction in amyloid beta-induced mitochondrial membrane damage at 10 uM incubated for 10 mins prior to amyloid beta-challenge measured every 1 hr for 3 hrs by JC-1 based fluorometric analysis; assay type: cell-based; set-up: scale not given: the % may be the effect or the level left
In short: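 HT-22 cells, 30,000 per well, seeded a day earlier, loaded with 7.5 μM JC-1 (final) in phenol red-free Opti-MEM for 1 h 15 min at 37 °C, then PBS-washed. Compound solution at 10 μM for 10 min at 37 °C, then amyloid beta 1–42 solution at 10 μM. Red (ex/em 530/580) and green (485/530) fluorescence read hourly for 3 h. Green/red ratio change normalised to vehicle as 100%.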

HT-22 [2] = experiment: Inhibition of mPTP in mouse HT22 cells assessed as recovery in amyloid beta-suppressed ATP level at 5 uM incubated for 10 mins prior to amyloid beta-challenge measured for 7 hrs relative to control; assay type: cell-based; set-up: scale not given: the % may be the effect or the level left
In short: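 HT-22 mouse hippocampal cells, grown in DMEM with 10% FBS at 37 °C and 5% CO2, were seeded the day before. Compound (10 µM solution) added 10 min before amyloid beta 1-42 (10 µM solution), then 7 h at 37 °C. Lysates normalised to equal protein by BCA, and ATP measured with a luciferase kit. % recovery is relative to the amyloid-treated vehicle. Viability is from ATP without amyloid beta.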

[3] = Cytotoxicity against mouse […] cells assessed as cell viability at 5 uM; assay type: cell-based; settings: HT22 cells, read-out: Activity
[4] = Metabolic stability in human liver microsomes at 1 uM after 30 mins by LC/MS analysis; assay type: ADME, Microsome; settings: read-out: Stability
In short: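 Pooled human liver microsomes (0.5 mg/mL protein), compound at 1 μM, 1.2 mM NADPH, 100 mM phosphate pH 7.4, 37 °C with shaking for 30 min, in duplicate. Stopped with ice-cold acetonitrile containing internal standard, centrifuged, supernatant analysed by LC–MS/MS for % remaining.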

[5] = Ratio of drug uptake in brain to drug uptake in plasma in Sprague-Dawley rat at 10 mg/kg, po; assay type: ADME, organism-based; set-up: dose 10 mg/kg, route oral; settings: read-out: BPR
In short: (§1)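 Male Sprague-Dawley rats given 10 mg/kg iv or orally. Brain-to-plasma concentration ratio taken 2 h after dosing. Concentrations measured by LC-MS/MS.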

[6] = Bioavailability in Sprague-Dawley rat at 10 mg/kg, po; settings: in vivo
[7] = AUClast in Sprague-Dawley rat at 10 mg/kg, iv; assay type: ADME, organism-based; set-up: time 0 - last, dose 10 mg/kg, route intravenous; settings: plasma
In short: (§2)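 Male Sprague Dawley rats received 10 mg/kg intravenously (n = 3) or orally (n = 4). Blood was drawn via the carotid artery at 0, 1 min (IV only), 5 and 15 min, and 0.5, 1, 2, 4, 6 and 8 h. Plasma was precipitated with acetonitrile containing internal standard and analysed by LC–MS/MS (LLOQ 5 ng/mL). Parameters came from non-compartmental analysis; AUClast used the trapezoidal rule. Values are mean ± SD.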

[8] = Terminal half life in Sprague-Dawley rat at 10 mg/kg, iv; assay type: ADME, organism-based; set-up: dose 10 mg/kg, route intravenous; settings: in vivo, read-out: beta t1/2
In short: (§3)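 Male Sprague-Dawley rats dosed 10 mg/kg iv (n = 3) or orally (n = 4). Carotid blood sampled at 0, 1 min (iv only), 5 min, 15 min, 0.5, 1, 2, 4, 6 and 8 h. Plasma analysed by LC-MS/MS after acetonitrile precipitation with internal standard (LLOQ 5 ng/mL). Parameters from non-compartmental analysis. Values are mean ± SD.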

[9] = Cytotoxicity against mouse […] cells assessed as cell viability at 10 uM after 24 hrs by MTT assay; assay type: cell-based; settings: read-out: Activity
[10] = Metabolic stability in rat plasma at 0.5 ug/ml after 2 hrs by LC/MS analysis; assay type: ADME, cell-free; settings: read-out: Stability
In short: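 Drug-free rat plasma spiked from acetonitrile stock to 0.5 μg/mL, held at 37 °C with shaking for 0, 15, 30, 60 and 120 min. Quenched with 2 volumes of acetonitrile containing carbamazepine internal standard, centrifuged, supernatant quantified by LC–MS/MS.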

[11] = Apparent volume of distribution at steady state in Sprague-Dawley rat at 10 mg/kg, iv; assay type: ADME, organism-based; set-up: dose 10 mg/kg, route intravenous; settings: in vivo, read-out: Vdss(app); in short: as §3
[12] = Clearance in Sprague-Dawley rat at 10 mg/kg, iv; assay type: ADME, organism-based; set-up: dose 10 mg/kg, route intravenous; settings: in vivo; in short: as §3
[13] = Terminal half life in Sprague-Dawley rat at 10 mg/kg, po; assay type: ADME, organism-based; set-up: dose 10 mg/kg, route oral; settings: in vivo, read-out: beta t1/2; in short: as §3
[14] = Ratio of drug uptake in brain to drug uptake in plasma in Sprague-Dawley rat at 10 mg/kg, iv; assay type: ADME, organism-based; set-up: dose 10 mg/kg, route intravenous; settings: read-out: BPR; in short: as §1
[15] = AUC (0 to infinity) in Sprague-Dawley rat at 10 mg/kg, po; assay type: ADME, organism-based; set-up: time infinity, dose 10 mg/kg, route oral; settings: plasma
[16] = Tmax in Sprague-Dawley rat at 10 mg/kg, po; assay type: ADME, organism-based; set-up: dose 10 mg/kg, route oral; settings: in vivo; in short: as §3
HT-22 [17] = experiment: Neuroprotective activity against in mouse HT22 cells assessed as inhibition of amyloid beta-induced toxicity at 10 uM incubated for 10 mins prior to amyloid beta-challenge measured after 24 hrs by MTT assay; assay type: functional
In short: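 HT-22 mouse hippocampal cells (DMEM, 10% FBS), 5000 per well, seeded a day before. Compound solution at 10 μM added 10 min before amyloid beta 1–42 solution at 10 μM, then 24 h at 37 °C. MTT 2 h, then acidified Triton/isopropanol for 1 h at RT, A570. Vehicle subtracted; % inhibition versus Aβ-treated vehicle; viability from wells without Aβ.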

[18] = Clearance in Sprague-Dawley rat at 10 mg/kg, po; assay type: ADME, organism-based; set-up: dose 10 mg/kg, route oral; settings: in vivo; in short: as §3
[19] = AUC (0 to infinity) in Sprague-Dawley rat at 10 mg/kg, iv; assay type: ADME, organism-based; set-up: time infinity, dose 10 mg/kg, route intravenous; settings: plasma
[20] = AUClast in Sprague-Dawley rat at 10 mg/kg, po; assay type: ADME, organism-based; set-up: time 0 - last, dose 10 mg/kg, route oral; settings: plasma; in short: as §2
[21] = Cmax in Sprague-Dawley rat at 10 mg/kg, po; assay type: ADME, organism-based; set-up: dose 10 mg/kg, route oral; settings: in vivo; in short: as §3
[22] = Cmax in Sprague-Dawley rat at 10 mg/kg, iv; assay type: ADME, organism-based; set-up: dose 10 mg/kg, route intravenous; settings: in vivo; in short: as §3

SMILES: FC(F)(F)c1cccc(/C=N/OC2CN3CCC2CC3)c1 (centres undefined)
- Activity (HT-22 [1]): 74%

SMILES: COc1ccc(COc2ccccc2/C=N/OC2CN3CCC2CC3)cc1 (centres undefined)
- Activity (HT-22 [1]): 96%

SMILES: CN1CCC(O/N=C/c2ccccc2OCc2ccc(Cl)c(Cl)c2)C1 (centres undefined)
- Activity (HT-22 [1]): 57%

SMILES: CC(C)N1CCC(O/N=C/c2ccccc2OCc2ccc(Cl)cc2Cl)C1 (centres undefined)
- Activity (HT-22 [1]): 61%

SMILES: FC(F)(F)c1cccc(COc2ccccc2/C=N/OC2CN3CCC2CC3)c1 (centres undefined)
- Activity (HT-22 [1]): 90%

SMILES: COc1ccccc1/C=N/OC1CCCN(C)C1 (centres undefined)
- Activity (HT-22 [1]): 257%

SMILES: C(=N\OC1CN2CCC1CC2)/c1cccc(OCc2ccccc2)c1 (centres undefined)
- Activity (HT-22 [1]): 121%

SMILES: Fc1ccc(COc2ccccc2/C=N/OC2CN3CCC2CC3)cc1 (centres undefined)
- Activity (HT-22 [1]): 93%

SMILES: C(=N\OC1CN2CCC1CC2)/c1ccccc1Oc1ccccc1 (centres undefined)
- Activity (HT-22 [1]): 84%

SMILES: C(=N\OC1CCN(Cc2ccccc2)C1)/c1ccccc1OCc1ccccc1 (centres undefined)
- Activity (HT-22 [1]): 38%
- Activity (HT-22 [2]): -137%
- viability at 5 µM [3]: 99%

- remaining at 0.5 h, 1 µM [4]: 47.8%
- Kp [5]: 0.29
- bioavailability [6]: 38.1%
- AUC(0-t) [7]: 5890 ng·h/mL
- half-life [8]: 141 min
- remaining at 2 h, 0.5 ug/ml [10]: 111%
- Vd [11]: 2.87 L/kg
- clearance [12]: 28.1 mL/min/kg
- half-life [13]: 175 min
- Kp [14]: 14.6
- AUC(0-inf) [15]: 2390 ng·h/mL
- Tmax [16]: 2 h
- CL/F [18]: 72.1 mL/min/kg
- AUC(0-inf) [19]: 6280 ng·h/mL
- AUC(0-t) [20]: 1960 ng·h/mL
- Cmax [21]: 570 ng/mL
- Cmax [22]: 44500 ng/mL
SMILES: Clc1ccc(COc2ccccc2/C=N/OC2CCN(Cc3ccccc3)C2)cc1Cl (centres undefined)
- Activity (HT-22 [1]): 41%
- viability at 24 h, 10 µM [9]: 129%
- Activity (HT-22 [2]): 104%
- viability at 5 µM [3]: 83%
- inhibition at 10 µM (HT-22 [17]): 149%

SMILES: Clc1ccc(COc2ccccc2/C=N/OC2CN3CCC2CC3)cc1 (centres undefined)
- Activity (HT-22 [1]): 85%

SMILES: CN1CCC(O/N=C/c2cccc(C(F)(F)F)c2)C1 (centres undefined)
- Activity (HT-22 [1]): 108%

SMILES: FC(F)(F)c1cccc(/C=N/OC2CCN(Cc3ccccc3)C2)c1 (centres undefined)
- Activity (HT-22 [1]): 123%

SMILES: FC(F)(F)c1ccc(COc2ccccc2/C=N/OC2CN3CCC2CC3)cc1 (centres undefined)
- Activity (HT-22 [1]): 85%

SMILES: CN1CCCC(O/N=C/c2ccccc2OCc2ccc(Cl)cc2Cl)C1 (centres undefined)
- Activity (HT-22 [1]): 64%

SMILES: Clc1cccc(Cl)c1COc1ccccc1/C=N/OC1CN2CCC1CC2 (centres undefined)
- Activity (HT-22 [1]): 96%

SMILES: CC(C)N1CCC(O/N=C/c2ccccc2OCc2cccc(F)c2)C1 (centres undefined)
- Activity (HT-22 [1]): 39%
- Activity (HT-22 [2]): -223%
- viability at 5 µM [3]: 94%

SMILES: Brc1ccccc1/C=N/OC1CN2CCC1CC2 (centres undefined)
- Activity (HT-22 [1]): 93%

SMILES: CC(C)N1CCC(O/N=C/c2ccccc2OCc2ccccc2)C1 (centres undefined)
- Activity (HT-22 [1]): 19%
- Activity (HT-22 [2]): -93%
- viability at 5 µM [3]: 67%

SMILES: CN1CCCC(O/N=C/c2ccccc2OCc2ccccc2)C1 (centres undefined)
- Activity (HT-22 [1]): 29%
- Activity (HT-22 [2]): 15%
- viability at 5 µM [3]: 112%

SMILES: Clc1ccccc1COc1ccccc1/C=N/OC1CN2CCC1CC2 (centres undefined)
- Activity (HT-22 [1]): 88%

SMILES: CN1CCCC(O/N=C/c2cccc(C(F)(F)F)c2)C1 (centres undefined)
- Activity (HT-22 [1]): 84%

SMILES: Clc1cccc(COc2ccccc2/C=N/OC2CN3CCC2CC3)c1 (centres undefined)
- Activity (HT-22 [1]): 101%

SMILES: CC(C)N1CCC(O/N=C/c2cccc(C(F)(F)F)c2)C1 (centres undefined)
- Activity (HT-22 [1]): 54%
